Results gathered from unrelated publications.
Each line is one published result; the experiments were not run side by side.
Target: Mitogen-activated protein kinase kinase kinase 20 (MAP3K20, Homo sapiens, UniProt Q9NYL2)

Cc1cnn2ncc(-c3ccnc(N(C)C)n3)c2c1 has a remaining binding of 95% (binding; 1 µM).
C[C@@H](c1ccc(-n2cnc3c(N)ncnc32)cc1)N1CCc2nn(C)c(Cc3ccccc3)c2C1=O has a remaining binding of 58% (binding; competition with immobilised ligand; 0.1 µM).
With CN(C)c1nccc(-c2cnc3ncccn23)n1 the remaining binding was 89% (binding; 1 µM).
With Cc1cnc(Nc2ccc(C(=O)N3CCC(N4CCCC4)CC3)cc2)nc1-c1cc2ccccc2s1 the remaining binding was 43% (binding; competition with immobilised ligand; 1 µM).
c1cnn2ncc(-c3ccnc(N4CCC45COC5)n3)c2c1 has a remaining binding of 100% (binding; 1 µM).
For O=C(NCC1CCOCC1)c1n[nH]cc1NC(=O)c1c(F)cccc1F, the remaining binding was 100% (binding; competition with immobilised ligand; 1 µM).
For C[C@H]1CCN(c2nccc(-c3cnn4ncccc34)n2)C1, the remaining binding was 97% (binding; 1 µM).
Nc1ncc2c(n1)-c1c([nH]c3ccc(C#CC4CC4)cc13)CCCC2 gave a remaining binding of 93% (binding; competition with immobilised ligand; 1 µM).
CN(C(=O)c1ccccc1)c1cc(N(C)c2ccc3c(c2)CCc2ccc(C(=O)NCCN4CCOCC4)cc2C3=O)ccc1F gave a remaining binding of 82% (cell-free assay; competition with immobilised ligand; 1 µM).
The remaining binding of CN(C)c1nccc(-c2cnn3ncccc23)n1 is reported as 100% (binding; 1 µM).
The remaining binding of Cc1cc(-n2nc(Cc3cc(F)cc(C(F)(F)F)c3)nc2C)ccc1C(N)=O is reported as 99% (cell-free assay; competition with immobilised ligand; 1 µM).
With CN(C)c1ncc(F)c(-c2cnn3ncccc23)n1 the remaining binding was 96% (binding; 1 µM).
CS(=O)(=O)NCC[C@H](NC(=O)c1cncc2c1cnn2-c1ccc(F)cc1)c1ccnc(S(C)(=O)=O)c1 gave a remaining binding of 88% (cell-free assay; competition with immobilised ligand; 1 µM).
With O=C(c1ccc(Nc2ncc(Cl)c(-c3cc4ccccc4s3)n2)cc1)N1CCC(N2CCCC2)CC1 the remaining binding was 48% (binding; competition with immobilised ligand; 1 µM).
O=c1nc(-c2ccccn2)sc2ccccc12 gave a remaining binding of 87% (binding; competition with immobilised ligand; 1 µM).
For N[C@@H]1CCN(c2nccc(-c3cnn4ncccc34)n2)C1, the remaining binding was 100% (binding; 1 µM).
For Cc1c(NC(=O)c2cc(C(N)=O)nc3cc(F)ccc23)c(C(F)(F)F)nn1Cc1ccc(C#N)cc1, the remaining binding was 100% (cell-free assay; competition with immobilised ligand; 1 µM).
With COc1cnc(Nc2cccc(S(N)(=O)=O)c2)nc1N1CCN(c2ccccc2)C(=O)C1 the remaining binding was 100% (binding; competition with immobilised ligand; 1 µM).
Cc1cc(C)c(-n2ccn3nc(-c4cccnc4)cc23)cc1NC(=O)c1cc(C#N)cc(S(F)(F)(F)(F)F)c1 gave a remaining binding of 97.5% (cell-free assay; competition with immobilised ligand; 0.1 µM).
With O=C(c1ccc(Nc2nccc(-c3cc4ccccc4s3)n2)cc1)N1CCC(N2CCCC2)CC1 the remaining binding was 69% (binding; competition with immobilised ligand; 1 µM).
With O=C(O)[C@@H]1[C@@H](Cn2nnc3ccccc3c2=O)CC[C@H]1C(=O)c1ccc(OCCC2CCOCC2)cc1 the remaining binding was 91% (cell-free assay; competition with immobilised ligand; 1 µM).
With CNC(=O)[C@@H]1CC[C@@H](n2c(-c3ccc4cnccc4c3)nc3ccc(C(=O)NCc4cccc(C(N)=O)c4)cc32)C1 the remaining binding was 100% (binding; competition with immobilised ligand; 1 µM).
